In the library only some 3.4% were active in any assay of this set; here they are far more common.
ERAP1 HTS inh – inhibitors of human ERAP1 aminopeptidase; recombinant ERAP1, Leu-AMC fluorescence, 60 min; inhibition, % at 10.7 µM; Q9NZ08; actives 0.15% (n = 340,000);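 active means mean replicate inhibition of at least 30%, or all replicates individually reaching that 30% level; inactive means mean below 30% and not every replicate reaching it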;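 further: 0% = neutral control wells and 100% = L-leucinethiol positive control wells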
rRNA inh HTS – inhibits bacterial ribosomal RNA function over humanized ribosomes | E. coli WT GFP vs humanized-ribosome RFP mutants, fluorescence, 24 h; stronger effect = lower value; DMSO median 0, no signal -100 | GFP signal change (wild-type ribosome), % (no concentration beside the values) | actives 1.6% (n = 350,000);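 active means significant combined selectivity score with lowered wild-type GFP, culture density cut under 30%, mutant RFP and density less affected; inactive means any of these conditions unmet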
S100A4 inh HTS – blocks human S100A4 binding to myosin IIA peptide; P26447; S100A4/TAMRA-MyoIIA peptide fluorescence polarization; inhibition, % at 10.7 µM; actives 0.14% (n = 360,000); AID 652163;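 active means mean inhibition of at least 70% across replicates, with every replicate also reaching that level; inconclusive means mean inhibition reaches 70% but some replicates fall short; inactive means mean inhibition below 70%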
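Compound dosing: one dose per compound; test system: human S100A4 monomer with TAMRA-labelled myosin IIA peptide; probe or stimulus: TAMRA-labelled myosin IIA heavy-chain peptide probe, 5 nM; medium: HEPES buffer with Ca2+, pH 7.2; schedule: 5 min incubation before reading; benchmarks: neutral control DMSO, positive control TFP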
E-selectin induc – induces E-selectin expression in human endothelial cells | activation, % at 7.58 µM | HUVEC E-selectin immunofluorescence imaging; normalized: neutral wells 0, TNF-alpha wells 100 | actives 0.37% (n = 260,000) | AID 686992 | P16581;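 active means mean E-selectin-positive cell signal at least 10% of the positive control, reached in at least 60% of replicates, without over 20% cell loss; inconclusive means no rule given, readout overlaps actives, possibly toxicity-flagged; inactive means the rest, including those meeting only one limit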
Target sequence (P16581 whole entry, looked up): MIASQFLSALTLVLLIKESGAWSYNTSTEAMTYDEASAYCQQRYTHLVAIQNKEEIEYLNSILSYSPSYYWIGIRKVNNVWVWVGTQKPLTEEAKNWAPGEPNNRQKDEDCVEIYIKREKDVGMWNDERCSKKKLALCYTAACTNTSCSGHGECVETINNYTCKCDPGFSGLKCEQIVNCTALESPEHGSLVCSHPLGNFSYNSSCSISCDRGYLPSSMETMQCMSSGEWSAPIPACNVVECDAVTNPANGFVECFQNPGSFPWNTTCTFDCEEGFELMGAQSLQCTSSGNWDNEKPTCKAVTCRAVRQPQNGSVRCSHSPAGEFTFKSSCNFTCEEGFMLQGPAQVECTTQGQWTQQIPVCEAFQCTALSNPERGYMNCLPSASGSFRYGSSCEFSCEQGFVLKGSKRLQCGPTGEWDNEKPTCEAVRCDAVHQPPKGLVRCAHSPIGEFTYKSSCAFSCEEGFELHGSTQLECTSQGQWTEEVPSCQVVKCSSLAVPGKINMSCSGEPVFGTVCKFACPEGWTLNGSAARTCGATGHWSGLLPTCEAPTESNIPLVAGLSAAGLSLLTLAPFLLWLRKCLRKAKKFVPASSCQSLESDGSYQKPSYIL
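Test system: HUVEC; input: 3,000 HUVEC/well; measured by: immunofluorescence imaging; read-out: % PE-positive cells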
SIRT5 block – sirtuin-5 (human) deacylase inhibition | Q9NXA8 | AID 652115 | inhibition, % at 15 µM | Purified SirT5, succinyl-peptide AMC, trypsin-coupled fluorescence | actives 1.1% (n = 330,000); in the data active means inhibition above about 15%; inconclusive means no clear call, values can overlap the other calls
AF4-AF9 inh – inhibitors of human MLL-AF4/AF9 interaction; AlphaScreen, biotin-AF4 peptide binding to FLAG-AF9; inhibition, % at 10 µM; actives 0.47% (n = 350,000); AID 651704;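 active means every replicate reaching a set inhibition limit, whatever the replicate mean, cut at about 25% in these data; inconclusive means mean inhibition reaches that limit but some replicates miss it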;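 further: 0% = plate neutral control median and 100% = total signal loss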
Starred values were filed as active, the others as inactive; ? = inconclusive; / = no result given.

SMILES	ERAP1 HTS inh	rRNA inh HTS	S100A4 inh HTS	E-selectin induc	SIRT5 block	AF4-AF9 inh
O=C(CCCn1c(=S)[nH]c2ccsc2c1=O)Nc1ccc(F)cc1	0	0	-1	/	/	-3
CC(C)CC#Cc1cnc2c(c1)C(=O)N([C@H](C)CO)C[C@H](C)[C@H](CN(C)Cc1ccccc1F)O2	2	0	2	0	1	-3
COc1ccc(CN2CC3(C2)CN(C(=O)Nc2ccc(F)cc2)[C@@H](CO)c2[nH]c4cc(OC)ccc4c23)cc1	/	-61	/	0	/	44*
C[C@H](CO)N1C[C@H](C)[C@H](CN(C)S(=O)(=O)c2ccc(Cl)cc2)Oc2ccc(NC(=O)Nc3ccc(F)cc3)cc2C1=O	1	0	-4	0	15*	-1
C[C@H](CO)N1C[C@H](C)[C@H](CN(C)Cc2ccccc2)Oc2ccc(NC(=O)C3CC3)cc2CC1=O	-1	-2	11	0	0	2
O=C(NCc1ccccn1)[C@@H]1[C@@H](CO)[C@@H]2Cn3c(ccc(C4=CCCC4)c3=O)[C@H]1N2Cc1cccnc1	4	2	11	-1	-4	4
CC=Cc1ccc2n(c1=O)C[C@@H]1N[C@H]2[C@H](C(=O)NC2CCCCC2)[C@H]1CO (mixture of isomers)	3	1	81*	0	-8	-3
Cc1cc(Br)cn2c(Cc3cccc(F)c3)c(-c3ccc(Cl)cc3)nc12	-3	-32*	-2	0	0	-5
Cc1ccnc(NC(=O)c2cccc(NC(=O)c3ccc(Cl)cc3)c2)c1	-2	-17	-4	0	-4	-2
CC1C(=O)N2CCCc3cc(S(=O)(=O)NCCc4ccccc4)cc1c32 (centres undefined)	-1	-7	-8	/	72*	0
CO[C@H]1CN(C)C(=O)c2ccc(NS(=O)(=O)c3ccc(C)cc3)cc2OC[C@H](C)NC[C@H]1C	-2	1	4	0	-3	-2
O=C(O)c1ccc(S(=O)(=O)c2ccc3c(c2)C(=O)N(c2ccc(O)cc2)C3=O)cc1	/	-36*	-26	0	-1	-52
N=C(N)c1ccc(N=Nc2c(O)ccc3c2[nH]c2ccccc23)cc1	14	-30*	-5	0	/	32*
CC(=O)N(CCOc1ccccc1)CCOc1ccccc1	-1	-23*	-6	/	-2	0
COc1ccc(CN(C)C[C@@H]2Oc3ccc(NC(=O)Nc4ccc(F)cc4)cc3CC(=O)N([C@H](C)CO)C[C@@H]2C)cc1	-2	-16	-3	76*	4	0
NC(=S)NNc1c(F)c(F)c(F)c(F)c1F	6	-26*	6	/	1	-1
Fc1ccc(NC(=S)N2CCN(c3ccccn3)CC2)cc1Cl	1	-22*	-1	0	-3	-2
CN(C)C(=O)C[C@@H]1C=C[C@H](NC(=O)Nc2cccc(F)c2)[C@@H](CO)O1	5	-1	97*	0	8	-11
CN1C(=O)c2cc(NC(=O)c3ccccc3Cl)ccc2OC[C@H]2O[C@@H](CC(=O)O)CC[C@H]21	-4	0	2	0	6	-2
COc1ccc(CN(C)C[C@H]2Oc3ccc(NC(=O)Nc4ccc(F)cc4)cc3CC(=O)N([C@H](C)CO)C[C@H]2C)cc1	-1	3	-4	-4	2	-2
O=C(N1CCCCC1)C1(S(=O)(=O)c2ccccc2)CC=CC1	4	6	4	0	/	44*
O=C(C[C@@H]1CC[C@H]2[C@@H](COC[C@H](O)CN2C(=O)Nc2ccc(Cl)cc2)O1)N1CCCCC1	-2	-47	50	0	0	1
C[C@@H]1CN([C@H](C)CO)C(=O)c2cc(NC(=O)CCCN(C)C)ccc2O[C@@H](C)CCCCO[C@@H]1CN(C)Cc1ccccc1	/	0	/	0	/	-1
CCOc1ccc2nc(SCC(=O)Nc3cc(C)on3)c(C)cc2c1	1	-1	-1	/	81*	-3
O=S(=O)(c1ccc(F)cc1)N1CCCCN2[C@@H](CO)[C@@H](c3ccc(-c4ccccc4F)cc3)[C@@H]2C1	2	/	1	/	16*	0
SMILES	ERAP1 HTS inh	rRNA inh HTS	S100A4 inh HTS	E-selectin induc	SIRT5 block	AF4-AF9 inh
COc1cccc(C(C)NC(=S)NCc2ccc(Cl)cc2)c1 (centres undefined)	-1	-24*	-2	/	/	-4
CCCn1c(SCC(=O)N2CCCC(C)C2)nnc1-c1ccccn1 (centres undefined)	-1	-6	1	/	24*	-2
C[C@H](CO)N1C[C@H](C)[C@H](CN(C)Cc2ccc(Oc3ccccc3)cc2)Oc2c(NC(=O)C3CCOCC3)cccc2C1=O	-2	3	2	168*	-3	0
Cc1noc(C)c1S(=O)(=O)N(C)C[C@@H]1Oc2ccc(NC(=O)Nc3ccc(F)cc3)cc2CC(=O)N([C@@H](C)CO)C[C@H]1C	4	0	-6	0	/	-4
CCOC(=O)C1CCCN(C(=O)c2ccc3oc(CCc4ccccc4)nc3c2)C1 (centres undefined)	1	-29*	-2	/	4	-2
Cc1ccccc1-n1c(-c2ccc3ccccc3n2)n[nH]c1=S	0	-33*	0	0	0	/
O=S(=O)(c1cccc(F)c1)N1CCC(CO)(Cc2cccc(F)c2)CC1	0	-30	0	1	-1	-1
CCC(=O)Nc1ccc2c(c1)OC[C@H](C)N(Cc1ccccc1C(=O)O)C[C@H](C)[C@@H](OC)CN(C)C2=O	1	1	90*	4	/	-2
CC[n+]1c(/C=C/c2ccc(OC(C)=O)c(OC)c2)ccc2ccccc21	11	-14*	-14	0	2	4
C[C@H](CO)N1C[C@H](C)[C@H](CN(C)Cc2ccccc2F)Oc2cc(C#CC3CC3)ccc2S1(=O)=O	/	-11	4	1	43*	/
O=C(Nc1ccc(-n2ccc(C(F)(F)F)n2)cc1)Nc1cccc(Cl)c1	2	-51*	-3	1	-1	/
COc1cc(C(=O)NC(=S)Nc2ccc3c(c2)OCO3)cc(OC)c1OC	1	13	-2	/	-2	-2
Cc1cccc(NC(=S)N(CCc2ccncc2)C(C)C)c1C	-3	3	0	2	-9	0
CC1CCCCC1NC(=S)NC(=O)c1sc2ccccc2c1Cl (centres undefined)	1	1	-4	12	2	-3
